MEKK2 mut-MEK5: MEK5 binding signal on mutant MEKK2 PB1, primary screen, biochemical, multiplex bead flow cytometry, Alexa488-MEK5 | 0.35% of 290,000 active | Alexa488-MEK5 binding to MEKK2 mutant | percent response, % at 10 µM; in the data active = percent response above about 24%, passing the limit was not always enough
MEKK3 PB1 HTS: modulators of MEKK3-MEK5 PB1 binding, primary screen, biochemical, wildtype MEKK3, multiplex bead flow cytometry, Alexa488-MEK5; Mitogen-activated protein kinase kinase kinase 3 (Homo sapiens), Q99759; bead-based flow cytometry, Alexa488-MEK5 binding to MEKK3; actives lie on both sides; 0 = blocked by unlabeled MEK5, 100 = vehicle; binding response (% of control), % at 10 µM; 1.4% of 290,000 active; AID 1529, 2009;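 active = binding response more than 3 SD above or below the average of its plate-row segment, actives on both sides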;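 note: Alexa488 bead fluorescence after subtracting the streptavidin-only scavenger bead signal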
Target sequence (Q99759 whole entry, looked up): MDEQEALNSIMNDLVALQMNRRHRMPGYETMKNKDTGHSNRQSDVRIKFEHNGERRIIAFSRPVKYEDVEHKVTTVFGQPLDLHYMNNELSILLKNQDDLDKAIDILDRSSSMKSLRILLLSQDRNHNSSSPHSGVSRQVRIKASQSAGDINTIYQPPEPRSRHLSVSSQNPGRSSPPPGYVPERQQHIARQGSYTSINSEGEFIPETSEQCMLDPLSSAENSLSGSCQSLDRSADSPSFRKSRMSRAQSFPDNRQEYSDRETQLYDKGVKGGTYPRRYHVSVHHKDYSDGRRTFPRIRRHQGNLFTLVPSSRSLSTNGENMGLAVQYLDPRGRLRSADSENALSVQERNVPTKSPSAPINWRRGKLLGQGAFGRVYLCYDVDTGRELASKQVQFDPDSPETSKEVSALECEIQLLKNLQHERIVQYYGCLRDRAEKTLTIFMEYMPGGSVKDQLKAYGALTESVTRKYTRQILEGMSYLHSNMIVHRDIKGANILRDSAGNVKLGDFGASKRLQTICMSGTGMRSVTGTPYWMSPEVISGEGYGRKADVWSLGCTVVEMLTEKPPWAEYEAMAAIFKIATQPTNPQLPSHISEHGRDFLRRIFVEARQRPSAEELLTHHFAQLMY
Hep lipid drop: inhibitors of hepatocyte lipid droplet formation, primary screen, imaging, high-throughput imaging, BODIPY stain; AML12 mouse hepatocytes, oleate lipid droplets; 0.4% of 240,000 active; inhibition, % at 6.5 µM;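 active = lipid droplet intensity inhibited by at least 50%, with more than 500 cells counted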
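Technique: fluorescence imaging, 20x objective, two fields per well / Assay system: AML12 hepatocytes (mouse) / Measure: % inhibition of lipid droplet signal / Doses: 6.5 µM single-point dosing / Incubation: overnight exposure / Reagent: 100 µM oleic acid challenge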
MEKK2wt PB1 HTS: modulators of MEK5 binding to wildtype MEKK2, primary screen, biochemical, multiplex bead flow cytometry, Alexa488-MEK5; Mitogen-activated protein kinase kinase kinase 2 (Homo sapiens), Q9Y2U5; Alexa488-MEK5 binding to MEKK2 WT; actives lie on both sides; binding response (% of control), % at 10 µM; 1.1% of 290,000 active; AID 1531, 2009; in the data active = binding response below about 67% or above about 130%
MEKK2wt confirm: modulators of MEK5 binding to wildtype MEKK2, confirmation, biochemical, single concentration, multiplex bead flow cytometry; shares compounds with MEKK3 PB1 HTS; Alexa488-MEK5 binding to MEKK2 WT; actives lie on both sides; 2.4% of 5,900 active; AID 1892, 2009; binding response (% of control), % at 10 µM; in the data active = binding response below about 16% or above about 210%; inactive = in between
MEKK2mut-MEK5: mutant MEKK2 PB1-MEK5 binding signal retest – biochemical, single concentration, multiplex bead flow cytometry, confirmation | 2% of 5,900 active | AID 1893, 2009 | shares compounds with MEKK3 PB1 HTS | Alexa488-MEK5 binding to MEKK2 mutant | percent response, % at 10 µM; in the data active = percent response mostly above about 71%, no sharp cut-off; inactive = mostly below about 38%;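 note: higher means compound restores mutant binding toward wildtype level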
MEKK3-MEK5 inh: MEKK3 wild-type PB1 binding to MEK5, inhibitors, confirmation, biochemical, bead multiplex flow cytometry, single concentration, wildtype | shares compounds with MEKK3 PB1 HTS | Alexa488-MEK5 binding to MEKK3; active compounds read low | binding response (% of control), % at 10 µM | 1.8% of 5,900 active | AID 1894, 2009;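 active = binding response below 72% of control, or above a set upper limit, though filed actives all read lower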;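 note: 100% = DMSO only wells and 0% = binding blocked by excess unlabeled MEK5; lower values mean stronger disruption of MEK5 binding to MEKK3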
The depositor's hits bear a star; x = no result given; [ ] = remark or other dose. Sampled rows, rich in hits. Any-hit rate of the full collection: about 2.6%.

SMILES	MEKK2 mut-MEK5	MEKK3 PB1 HTS	Hep lipid drop	MEKK2wt PB1 HTS	MEKK2wt confirm	MEKK2mut-MEK5	MEKK3-MEK5 inh
Cc1nn2c(N3CCN(C)CC3)cc(C(C)(C)C)nc2c1-c1ccccc1	23	106	16	144*	150	31	106
O=c1c(-c2n[nH]c(=S)n2-c2ccccc2)cccn1Cc1cccc(Cl)c1	0	97	9	96	x	x	x
CC(Cc1c[nH]c2ccccc12)NC(N)=O (configuration not stated)	0	129*	-2	111	107	13	111
NC(=O)c1nsc(C(=O)N(CC(=O)NC2CCCCC2)Cc2ccc(F)cc2)c1N	2	97	-1	94	x	x	x
COc1c(Br)cc(/C=N/n2c(-c3ccccc3)n[nH]c2=S)c(O)c1Br	0	102	-1	106	x	x	x
O=C1CC(C(=O)Nc2ccccc2)S/C(=N\NC(=O)c2ccccc2Cl)N1 (configuration not stated)	3	107	1	103	x	x	x
COc1ccc(NC2CC(=O)N(c3ccc(C(=O)O)cc3)C2=O)cc1 (configuration not stated)	0	130*	3	108	97	5	102
CCS(=O)(=O)Nc1cccc(C2=NN(S(C)(=O)=O)C(c3ccccc3)C2)c1 (configuration not stated)	54*	18*[inhibitor]	3	86	72	-19	73
O=C(O)/C(=C/c1ccco1)NC(=O)c1ccccc1	-1	128*	4	106	116	8	107
CCOC(=O)c1cnc2cc(C)nn2c1-c1ccccc1	0	101	x	101	x	x	x
COc1ccc(NC(=O)CSc2nnc3c4c(nc(-c5ccccc5)n23)CC(C)(C)OC4)cc1	-1	105	2	106	x	x	x
C#CCOCCOCCOCCNc1nc(N2CCN(C(=O)[C@H](CCCCN)n3cc([C@@H](N)C(C)CC)nn3)CC2)nc(N2CCN(C(=O)[C@H](Cc3cc4ccccc4[nH]3)n3cc([C@@H](N)CC(C)C)nn3)CC2)n1 (some centres not stated)	93*	111	-4	237*	137	21	102
CC12CC3CC(C)(C1)CC(Nc1nc(N4CCOCC4)nc4ccccc14)(C3)C2	32	114	0	151*	144	18	108
Cc1no[n+]([O-])c1COc1ccc(/C=C(\C#N)C(N)=O)cc1	1	134*	7	104	105	3	100
COc1cc(NS(=O)(=O)c2ccc(NC(=S)NC(=O)C(C)(C)C)cc2)nc(OC)n1	-23	38*[inhibitor]	9	51	98	0	105
CCC(=O)Nc1ccccc1C(=O)OCc1ccc(C(=O)c2ccccc2)cc1	3	107	x	109	x	x	x
COc1cccc(OC)c1C(=O)NC(=S)Nc1ccc2c(c1)OCCO2	2	141*	1	127	103	3	103
CCOC(=O)c1cccc(NC2c3ccccc3C(=O)N2Cc2ccco2)c1 (configuration not stated)	11	100	-7	99	x	x	x
O=C1CC(c2ccsc2)Sc2ccccc2N1 (configuration not stated)	-24	58	1	69	x	x	x
CCC(C)NC(=O)/C=C1\Sc2ccccc2NC1=O (configuration not stated)	2	135*	-2	109	102	-3	100
COc1ccc(CNC(=O)Cn2nc(C(F)(F)F)c(Br)c2C)cc1	2	102	x	104	x	x	x
CCCCCNCC(=O)Nc1cccc(C(=O)Nc2cccc(C(F)(F)F)c2)c1	29	97	-23	174*	157	20	106
Cc1ccc(OCC(=O)NC(=S)Nc2ccc(Br)c(C)n2)cc1	6	102	x	102	x	x	x
Cc1cccc(CN2C(=O)c3ccccc3Sc3ccc(C(=O)NCCCN4CCOCC4)cc32)c1	9	100	14	114	x	x	x
CCOc1ccc(C(C)=O)cc1CN1C(=O)NC2(CCCCCCC2)C1=O	-6	95	-9	101	x	x	x
SMILES	MEKK2 mut-MEK5	MEKK3 PB1 HTS	Hep lipid drop	MEKK2wt PB1 HTS	MEKK2wt confirm	MEKK2mut-MEK5	MEKK3-MEK5 inh
CCNC(=O)COC(=O)c1cccc(Br)c1	-13	38*[inhibitor]	-6	39*[inhibitor]	102	-6	98
CCC(=C(c1ccc(OC)cc1)c1ccc(OC)cc1)c1cn(CC(O)CN(CCO)CCO)c2ccccc12 (configuration not stated)	9	106	13	149*	158	36	108
COC(=O)c1c(NC(=S)NN2CCN(C)CC2)sc2c1CCC(C)C2 (configuration not stated)	26	112	6	163*	143	13	106
CC1CCCCN1C(=O)CSc1nc2ccccc2[nH]1 (configuration not stated)	6	143*	7	126	107	8	108
CCn1cc(S(=O)(=O)N2CCCC2)cn1	-7	99	-23	97	x	x	x
COc1cc2c(cc1NC(=O)c1ccc3c(c1)OCO3)oc1ccccc12	-34	99	-5	-5.0*[inhibitor]	95	-4	99
CCC(=O)NC(=S)Nc1ccc(NC(=O)c2ccc(Br)o2)cc1	-8	107	18	95	x	x	x
CN(C)c1ccc(C(=O)/C=C/c2ccc(Br)cc2)cc1	-2	97	8	93	x	x	x
CN(C)S(=O)(=O)c1ccc(C(=O)NCc2nnc(SCC(=O)c3ccccc3)o2)cc1	1	97	-2	100	x	x	x
C/C(=N\Nc1nc2ccccc2s1)c1ccc(Br)s1	26	111	4	138*	119	15	106
COc1ccc(S(=O)(=O)NCCOc2cccc3cccnc23)cc1OC	-6	101	-18	96	x	x	x
CCOC(=O)c1c(-c2ccccc2)oc2ccc(OCC(O)CNCCN(C)C)cc12 (configuration not stated)	31*	100	-39	165*	179	50	108
CC(=O)N1CCN(C(=O)CCC(=O)O)CC1	-6	19*[inhibitor]	6	7.0*[inhibitor]	105	8	107
CCCCSc1nnc2[nH]c(=O)cc(N)n12	5	104	-24	106	x	x	x
O=C1CC(=C2c3ccccc3-c3ccccc32)C(=O)N1CCCCN1CCN(c2ccccc2)CC1	12	103	-10	155*	147	28	102

Compound activity (PubChem)
